Data on 34 molecules can be found in ChEMBL document CHEMBL1147439, “Synthesis and SAR evaluation of 1,2,4-triazoles as A(2A) receptor antagonists” (Bioorg Med Chem Lett, 2004).

Bounds are passed on as bounds.

In data set [1] the target is T1, Adenosine receptor A2a (Homo sapiens, UniProt P29274). Briefly: Binding affinity towards human recombinant adenosine A2A receptor by displacement of [3H]SCH-58261 radioligand. (In general: In a radioligand displacement assay an active substance lowers the binding of a labelled ligand.)
T1 sequence (P29274 whole entry): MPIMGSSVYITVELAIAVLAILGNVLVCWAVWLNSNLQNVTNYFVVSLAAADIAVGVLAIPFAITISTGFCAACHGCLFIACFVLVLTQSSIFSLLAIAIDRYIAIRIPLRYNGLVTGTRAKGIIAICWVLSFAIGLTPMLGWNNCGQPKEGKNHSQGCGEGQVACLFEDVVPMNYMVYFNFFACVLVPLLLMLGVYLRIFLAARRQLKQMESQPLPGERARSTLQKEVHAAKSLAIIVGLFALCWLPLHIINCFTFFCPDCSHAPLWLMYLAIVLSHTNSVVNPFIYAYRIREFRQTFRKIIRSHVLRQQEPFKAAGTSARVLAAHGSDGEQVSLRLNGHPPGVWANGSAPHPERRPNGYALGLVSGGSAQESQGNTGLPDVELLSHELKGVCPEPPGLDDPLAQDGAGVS
The target of data set [2] is T2, Adenosine receptor A1 (Homo sapiens, UniProt P30542).
T2 sequence (P30542 whole entry): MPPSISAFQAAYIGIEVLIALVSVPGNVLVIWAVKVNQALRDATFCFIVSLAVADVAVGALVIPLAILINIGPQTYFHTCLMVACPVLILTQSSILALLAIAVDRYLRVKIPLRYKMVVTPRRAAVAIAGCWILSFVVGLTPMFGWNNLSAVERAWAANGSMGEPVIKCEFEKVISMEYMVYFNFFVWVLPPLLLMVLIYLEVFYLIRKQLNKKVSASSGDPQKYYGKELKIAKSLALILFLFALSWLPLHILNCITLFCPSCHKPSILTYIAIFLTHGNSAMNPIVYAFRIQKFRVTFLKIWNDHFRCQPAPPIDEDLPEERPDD
Briefly: Binding affinity for human adenosine A1 receptor by displacement of [3H]DPCPX. The procedure, abridged:
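Membranes from cells expressing recombinant human A1 receptor, pre-mixed with adenosine deaminase and SPA beads. Labelled with [3H]DPCPX (0.6 nM final) against 10 concentrations of competitor or buffer. Buffer: Tris-HCl 50 mM pH 7.4, NaCl 120 mM, KCl 5 mM, CaCl2 2 mM, MgCl2 10 mM. Xanthine amine congener defined non-specific binding. Incubated 60 min at room temperature, centrifuged, scintillation counted. Duplicates, at least two experiments; Ki given as mean.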

The nature of data set [3]: pKa value was determined. Type of data set: physicochemical.
Data set [4] addresses T1, Adenosine receptor A2a. Kind of data set: Binding affinity for human adenosine A2A receptor by displacement of [3H]SCH-58,261; inactive.
The target of data set [5] is Adenosine receptor A2a (Rattus norvegicus, UniProt P30543). Briefly: Binding affinity for rat adenosine A2A receptor by displacement of [3H]SCH-58261.
Adenosine receptor A2a (Rattus norvegicus, UniProt P30543), sequence (P30543 whole entry): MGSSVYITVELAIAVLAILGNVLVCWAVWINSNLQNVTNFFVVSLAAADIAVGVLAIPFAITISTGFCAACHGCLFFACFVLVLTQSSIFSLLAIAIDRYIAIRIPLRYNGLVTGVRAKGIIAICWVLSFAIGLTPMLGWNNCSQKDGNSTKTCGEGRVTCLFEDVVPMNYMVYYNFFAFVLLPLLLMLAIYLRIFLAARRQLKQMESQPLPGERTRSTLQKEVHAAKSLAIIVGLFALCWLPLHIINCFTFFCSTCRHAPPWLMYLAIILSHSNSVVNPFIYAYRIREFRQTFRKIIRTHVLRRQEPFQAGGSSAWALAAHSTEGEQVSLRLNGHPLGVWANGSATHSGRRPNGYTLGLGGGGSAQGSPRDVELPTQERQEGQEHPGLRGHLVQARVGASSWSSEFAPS
The nature of data set [6]: Medium permeability in parallel artificial membrane permeation assay; medium. It counts as functional.
Data set [7] in a line: Medium permeability in parallel artificial membrane permeation assay; high. Type of data set: functional.

In the case of `COc1cccc(-c2n[nH]c(Cc3ccccc3Br)n2)c1`, the Ki in data set [1] is 20 nM.
The same measure, in the same setting: the same measure for `COc1cc(/C=N/N=C(\S)Cc2ccccc2)c(O)c(OC)c1`: 4200 nM.
As to `S/C(Cc1ccccc1)=N\N=C\c1cnc2ccccc2c1`, the Ki in data set [1] was 2000 nM.
For `S/C(Cc1ccccc1)=N\N=C\c1ccccc1`, in data set [1], the inhibitory constant (Ki) was > 5200 nM.
In the case of `c1cc(CN2CCCC2)cc(-c2n[nH]c(-c3ccc4c(c3)OCCO4)n2)c1`, the inhibitory constant (Ki) in data set [2] is 7600 nM; in data set [1], 1000 nM.
With `COc1cccc(-c2n[nH]c(CC3CCCCC3)n2)c1`, in data set [1], the Ki came out at 700 nM.
Same read-out and setting: the result for `Oc1ccc(OC(F)(F)F)cc1/C=N/N=C(\S)Cc1ccccc1` reads 1400 nM.
`COc1cccc(-c2n[nH]c(CCc3ccc(Cl)c(Cl)c3)n2)c1`: the Ki in data set [2] was 1800 nM; in data set [1], 1000 nM.
In the same order, the values of `COc1cccc(-c2n[nH]c(Cc3ccc(Cl)c(Cl)c3)n2)c1` are 1900 nM and 40 nM.
With `O=[N+]([O-])c1ccc(O)c(/C=N/N=C(\S)Cc2ccccc2)c1`, the Ki in data set [1] was 10 nM.
The same measure, in the same setting: the result for `Clc1ccc(Cc2nnc(C3CCCNC3)[nH]2)cc1Cl` (configuration not stated) reads > 5200 nM; that for `COc1cccc(-c2nnc(CN3CCCCC3)[nH]2)c1`, > 5200 nM.
On the same count and under the same terms, the result for `COc1cccc(O)c1/C=N/N=C(\S)Cc1ccccc1` reads > 5200 nM; that for `COc1cccc(/C=N/N=C(\S)Cc2ccccc2)c1O`, 4700 nM.
For the molecule `COc1ccc(O)c(/C=N/NC(=O)Cc2ccccc2)c1`, the pKa in data set [3] turned out to be 2.9.
In data set [3], `COc1ccc(O)c(/C=N/N=C(\S)Cc2ccccc2)c1` had a pKa of 6.6. Further, the Ki in data set [1] is 20 nM.
Turning to `S/C(Cc1ccccc1)=N\N=C\c1ccc2ccccc2n1`, the Ki in data set [1] is 1200 nM.
The same measure, in the same setting: the same measure for `Clc1ccc(Cc2n[nH]c(-c3ccc4c(c3)OCO4)n2)cc1Cl`: 100 nM.
As to `Cc1ccc(O)c(C2=NN(C(=S)Cc3ccccc3)CC2)c1`, in data set [4], the Ki is > 5200 nM.
`COc1cccc(-c2nnc(Cc3ccc(F)c(F)c3)[nH]2)c1`: the inhibition constant Ki in data set [1] is 70 nM.
`Clc1ccc(Cc2nnc(-c3cnccn3)[nH]2)cc1Cl`: the Ki in data set [1] was found to be 60 nM.
`S/C(Cc1ccccc1)=N\N=C\c1cccnc1`: the inhibition constant Ki in data set [1] stood at 5 nM.
As to `Cn1nc(-c2ccc(N=[N+]=[N-])cc2)nc1-c1cccc(CN2CC=CC2)c1`, the Ki is 7300 nM in data set [2] and 400 nM in data set [1].
On to `COc1ccc(/C=N/N=C(\S)Cc2ccccc2)c(O)c1`, for which the Ki in data set [1] is 100 nM.
Molecule `COc1ccc(O)c(/C=N/NS(=O)(=O)Cc2ccccc2)c1` had a pKa in data set [3] of 6.5.
For the molecule `COc1cccc(-c2n[nH]c(Cc3ccc4ccccc4c3)n2)c1`, the figures for the inhibition constant (Ki) in data set [5], in data set [2] and in data set [1] were 400 nM, 2500 nM and 100 nM, respectively. Also, the Activity in data set [6] was 0.3 10e-6·s cm-1.
On to `S/C(Cc1ccccc1)=N\N=C\c1ccccn1`, for which the Ki in data set [1] came to 100 nM.
The same measure, in the same setting: the result for `Oc1ccccc1-c1n[nH]c(-c2ccccc2)n1` reads 700 nM.
Consider `COc1cccc(-c2nc(Cc3ccc(C)c(C)c3)n[nH]2)c1`, for which the Ki was 90 nM in data set [5], 1700 nM in data set [2] and 20 nM in data set [1]. Besides, in data set [7], the Activity is 0.9 10e-6·s cm-1.
In the same order, the values of `COc1cccc(-c2n[nH]c(Cc3cccc(F)c3F)n2)c1` are 40 nM, 900 nM, 20 nM and 3.8 10e-6·s cm-1.
Regarding `COc1cccc(-c2n[nH]c(Cc3cccc([N+](=O)[O-])c3)n2)c1`, the Ki in data set [1] is 80 nM.
Turning to `COc1cccc(-c2n[nH]c(Cc3cccc(Br)c3)n2)c1`, the Ki is 40 nM in data set [5], 100 nM in data set [2] and 10 nM in data set [1]. For the same molecule, in data set [7], the Activity was 1.9 10e-6·s cm-1.
As to `COc1cccc(-c2nnc(Cc3ccc(Cl)c(Cl)c3)[nH]2)c1OC`, in data set [1], the Ki was found to be 90 nM.
With `COc1cccc(-c2nnc(-c3ccc(Cl)c(Cl)c3)[nH]2)c1`, the Ki in data set [2] came to 6100 nM; in data set [1] it was 700 nM.

The Ki is the dissociation constant of the complex between target and ligand, obtained from inhibition or displacement. As usually defined, the pKa is the pH at which an ionisable group is half protonated. Low values mean a stronger acid or weaker base, high ones a weaker acid or stronger base.
